Experimental data taken from ChEMBL document CHEMBL1799919, “Design, synthesis, biological evaluation, and structure-activity relationships of substituted phenyl 4-(2-oxoimidazolidin-1-yl)benzenesulfonates as new tubulin inhibitors mimicking combretastatin A-4” (J Med Chem, 2011).
Calls of active or inactive are those of the source. The rule behind the calls is not given here.

Tests used:
HT-29 = experiment: Antiproliferative activity against human HT-29 cells after 48 hrs by sulforhodamine B assay; format: functional, cell-based; conditions: HT-29, 48 h
M21 [1] = experiment: Antiproliferative activity against human M21 cells after 48 hrs by sulforhodamine B assay; format: functional, cell-based; conditions: M21, 48 h
MCF7 = experiment: Antiproliferative activity against human MCF7 cells after 48 hrs by sulforhodamine B assay; format: functional, cell-based; conditions: MCF7, 48 h
M21 [2] = experiment: Cell cycle arrest in human M21 cells assessed as accumulation at G0/G1 phase at 5 times IC50 after 24 hrs using propidium iodide staining by flow cytometric analysis (reference value: 61%); format: functional
M21 [3] = experiment: Cell cycle arrest in human M21 cells assessed as accumulation at S phase at 5 times IC50 after 24 hrs using propidium iodide staining by flow cytometric analysis (reference value: 30%); format: functional
M21 [4] = experiment: Cell cycle arrest in human M21 cells assessed as accumulation at G2/M phase at 5 times IC50 after 24 hrs using propidium iodide staining by flow cytometric analysis (reference value: 9%); format: functional
MDA-MB-231 = experiment: Displacement of N,N'-ethylenebis(iodoacetamide) from colchicine-binding site of beta-tubulin in human MDA-MB-231 cells at 1000 times IC50 preincubated for after 2 hrs before N,N'-ethylenebis(iodoacetamide) addition measured after 1.5 hrs by chemiluminescence assay; format: cell-based
Summary of the method: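 EBI (100 μM final) added for 1.5 h at 37 °C; controls received 0.5% DMSO. Lysates (20 μg protein) run on 10% SDS-PAGE and blotted with anti-β-tubulin (TUB 2.1). β-tubulin–EBI adduct band detected by ECL.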

M21 [5] = experiment: Disruption of cytoskeleton microtubule structure of human M21 cells at 5 times IC50 after 16 hrs by indirect immunofluorescence assay; format: functional, cell-based
Summary of the method: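 Fixed in 3.7% formaldehyde, permeabilized with saponin, and stained with anti-β-tubulin (TUB 2.1), Alexa-488 secondary and DAPI. Microtubule structure scored by fluorescence microscopy.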

Row | SMILES | IC50 (HT-29) | IC50 (M21 [1]) | IC50 (MCF7) | Activity (M21 [2]) | Activity (M21 [3]) | Activity (M21 [4]) | inhibition (MDA-MB-231) | Activity (M21 [5])
1 | O=C1NCCN1c1ccc(S(=O)(=O)Oc2cc(Cl)c(Cl)cc2Cl)cc1 | 30 nM | 31 nM | 30 nM | 1% | 0% | 99% | Active | Active
2 | Cc1cc(OS(=O)(=O)c2ccc(N3CCNC3=O)cc2)ccc1N | 670 nM | 360 nM | 600 nM |  |  |  |  | 
3 | O=C1NCCN1c1ccc(S(=O)(=O)Oc2cccc(F)c2)cc1 | 42 nM | 31 nM | 54 nM | 7% | 9% | 84% | Active | Active
4 | CCOc1ccccc1OS(=O)(=O)c1ccc(N2CCNC2=O)cc1 | 40 nM | 24 nM | 83 nM | 1% | 19% | 80% | Active | Active
5 | O=C1NCCCN1c1ccc(S(=O)(=O)Oc2ccc(Cl)cc2)cc1 | > 1000 nM | > 1000 nM | > 1000 nM |  |  |  |  | 
6 | CCCc1ccccc1OS(=O)(=O)c1ccc(N2CCNC2=O)cc1 | 76 nM | 61 nM | 69 nM | 0% | 0% | 100% | Active | Active
7 | Cc1cc(OS(=O)(=O)c2ccc(N3CCNC3=O)cc2)cc(C)c1C | 34 nM | 15 nM | 49 nM | 0% | 0% | 99% | Active | Active
8 | O=C1NCCCN1c1ccc(S(=O)(=O)Oc2cc(Cl)c(Cl)cc2Cl)cc1 | > 1000 nM | > 1000 nM | > 1000 nM |  |  |  |  | 
9 | COc1cc(OS(=O)(=O)c2ccc(N3CCCNC3=O)cc2)cc(OC)c1OC | 490 nM | 240 nM | 730 nM |  |  |  |  | 
10 | Cc1cccc(OS(=O)(=O)c2ccc(N3CCCNC3=O)cc2)c1 | > 1000 nM | > 1000 nM | > 1000 nM |  |  |  |  | 
11 | Cc1cccc(OS(=O)(=O)c2ccc(N3CCNC3=O)cc2)c1C | 31 nM | 17 nM | 50 nM | 5% | 32% | 63% | Active | Active
12 | Cc1cc(C)c(OS(=O)(=O)c2ccc(N3CCNC3=O)cc2)cc1C | 42 nM | 41 nM | 66 nM | 1% | 20% | 79% | Active | Active
13 | COc1ccc(OS(=O)(=O)c2ccc(N3CCNC3=O)cc2)cc1OC | 67 nM | 45 nM | 88 nM | 1% | 19% | 80% | Active | Active
14 | O=C1NCCN1c1ccc(S(=O)(=O)Oc2c(Cl)cc(Cl)cc2Cl)cc1 | 110 nM | 120 nM | 170 nM |  |  |  |  | 
15 | Cc1cccc(OS(=O)(=O)c2ccc(N3CCNC3=O)cc2)c1 | 76 nM | 54 nM | 57 nM | 1% | 0% | 99% | Active | Active
16 | O=C1NCCN1c1ccc(S(=O)(=O)Oc2ccc([N+](=O)[O-])cc2)cc1 | > 1000 nM | 570 nM | > 1000 nM |  |  |  |  | 
17 | Cc1ccc2cccc(OS(=O)(=O)c3ccc(N4CCNC4=O)cc3)c2n1 | 180 nM | 130 nM | 330 nM |  |  |  |  | 
18 | CC(C)(C)[Si](C)(C)Oc1ccc(OS(=O)(=O)c2ccc(N3CCNC3=O)cc2)cc1 | > 1000 nM | > 1000 nM | > 1000 nM |  |  |  |  | 
19 | O=C1NCCN1c1ccc(S(=O)(=O)Oc2ccc(-n3ccnc3)cc2)cc1 | > 1000 nM | > 1000 nM | > 1000 nM |  |  |  |  | 
20 | Cc1cc(OS(=O)(=O)c2ccc(N3CCNC3=O)cc2)ccc1[N+](=O)[O-] | 140 nM | 100 nM | 180 nM |  |  |  |  | 
21 | Cc1cc(C)cc(OS(=O)(=O)c2ccc(N3CCNC3=O)cc2)c1 | 32 nM | 16 nM | 47 nM | 7% | 26% | 67% | Active | Active
22 | CCc1ccccc1OS(=O)(=O)c1ccc(N2CCNC2=O)cc1 | 61 nM | 52 nM | 87 nM | 0% | 0% | 100% | Active | Active
23 | O=C1NCCN1c1ccc(S(=O)(=O)Oc2ccncc2)cc1 | > 1000 nM | > 1000 nM | > 1000 nM |  |  |  |  | 
24 | CCc1ccccc1OS(=O)(=O)c1ccc(N2CCCNC2=O)cc1 | > 1000 nM | > 1000 nM | > 1000 nM |  |  |  |  | 
25 | CCCOc1ccc(OS(=O)(=O)c2ccc(N3CCNC3=O)cc2)cc1 | 110 nM | 96 nM | 140 nM | 0% | 6% | 94% | Active | Active

Row | SMILES | IC50 (HT-29) | IC50 (M21 [1]) | IC50 (MCF7) | Activity (M21 [2]) | Activity (M21 [3]) | Activity (M21 [4]) | inhibition (MDA-MB-231) | Activity (M21 [5])
26 | O=C1NCCN1c1ccc(S(=O)(=O)Oc2ccc(O)cc2)cc1 | > 1000 nM | > 1000 nM | > 1000 nM |  |  |  |  | 
27 | COc1cccc(OS(=O)(=O)c2ccc(N3CCCNC3=O)cc2)c1 | > 1000 nM | > 1000 nM | > 1000 nM |  |  |  |  | 
28 | O=C(NCCCl)Nc1cccc(CCCCCO)c1 | 150 nM | 230 nM | 420 nM | 1% | 11% | 88% |  | Active
29 | O=C1NCCN1c1ccc(S(=O)(=O)Oc2ccccc2I)cc1 | 55 nM | 40 nM | 71 nM | 4% | 25% | 71% | Active | Active
30 | Cc1ccc(OS(=O)(=O)c2ccc(N3CCCNC3=O)cc2)cc1 | 720 nM | > 1000 nM | > 1000 nM |  |  |  |  | 
31 | Cc1ccccc1OS(=O)(=O)c1ccc(N2CCCNC2=O)cc1 | > 1000 nM | > 1000 nM | > 1000 nM |  |  |  |  | 
32 | CCCc1ccccc1OS(=O)(=O)c1ccc(N2CCCNC2=O)cc1 | > 1000 nM | > 1000 nM | > 1000 nM |  |  |  |  | 
33 | Cc1ccc(OS(=O)(=O)c2ccc(N3CCNC3=O)cc2)cc1 | 120 nM | 93 nM | 150 nM | 32% | 13% | 55% | inactive | Active
34 | O=C1NCCN1c1ccc(S(=O)(=O)Oc2c(F)c(F)c(F)c(F)c2F)cc1 | 340 nM | 220 nM | 320 nM |  |  |  |  | 
35 | O=C1NCCCN1c1ccc(S(=O)(=O)Oc2c(Cl)cc(Cl)cc2Cl)cc1 | > 1000 nM | > 1000 nM | > 1000 nM |  |  |  |  | 
36 | O=C1NCCN1c1ccc(S(=O)(=O)Oc2ccccc2[N+](=O)[O-])cc1 | 190 nM | 150 nM | 270 nM |  |  |  |  | 
37 | Nc1cccc(OS(=O)(=O)c2ccc(N3CCNC3=O)cc2)c1 | 1000 nM | 170 nM | 270 nM |  |  |  |  | 
38 | O=C1NCCCN1c1ccc(S(=O)(=O)Oc2cccc(F)c2)cc1 | > 1000 nM | > 1000 nM | > 1000 nM |  |  |  |  | 
39 | COc1ccccc1OS(=O)(=O)c1ccc(N2CCNC2=O)cc1 | 180 nM | 130 nM | 220 nM |  |  |  |  | 
40 | O=C1NCCCN1c1ccc(S(=O)(=O)Oc2ccc(F)cc2)cc1 | > 1000 nM | > 1000 nM | > 1000 nM |  |  |  |  | 
41 | O=C1NCCN1c1ccc(S(=O)(=O)Oc2ccccn2)cc1 | 480 nM | 290 nM | 770 nM |  |  |  |  | 
42 | CCCCOc1ccc(OS(=O)(=O)c2ccc(N3CCNC3=O)cc2)cc1 | 540 nM | 530 nM | 890 nM |  |  |  |  | 
43 | Nc1ccc(OS(=O)(=O)c2ccc(N3CCNC3=O)cc2)cc1 | > 1000 nM | 920 nM | > 1000 nM |  |  |  |  | 
44 | O=C1NCCN1c1ccc(S(=O)(=O)Oc2ccccc2)cc1 | > 1000 nM | > 1000 nM | > 1000 nM |  |  |  |  | 
45 | CCc1ccc(OS(=O)(=O)c2ccc(N3CCNC3=O)cc2)cc1 | 150 nM | 120 nM | 190 nM |  |  |  |  | 
46 | CCC(C)c1ccc(OS(=O)(=O)c2ccc(N3CCNC3=O)cc2)cc1 (stereo not drawn) | 780 nM | 830 nM | 920 nM |  |  |  |  | 
47 | CCOc1ccc(OS(=O)(=O)c2ccc(N3CCNC3=O)cc2)cc1 | 44 nM | 39 nM | 56 nM | 2% | 23% | 75% |  | Active
48 | O=C1NCCN1c1ccc(S(=O)(=O)Oc2ccc(I)cc2)cc1 | 150 nM | 110 nM | 210 nM |  |  |  |  | 
49 | Cc1ccc(OS(=O)(=O)c2ccc(N3CCCNC3=O)cc2)c(C)c1 | > 1000 nM | > 1000 nM | > 1000 nM |  |  |  |  | 
50 | CN(C)c1ccc(OS(=O)(=O)c2ccc(N3CCNC3=O)cc2)cc1 | 430 nM | 350 nM | 500 nM |  |  |  |  | 
